In ChEMBL document CHEMBL1126301, “Anti-HIV-I activity of linked lexitropsins” (J Med Chem, 1992):
Values after ≈ are worked out from the molar mass of the structure shown. Active and inactive are the calls of the source. No cut-off for these calls is given here.

Legend:
[1] = test system: Human immunodeficiency virus 1; experiment: Inhibitory activity against HIV-1 in T4-lymphocytes (CEM cell line).; type: functional, organism-based; conditions: Human immunodeficiency virus 1, CCRF-CEM
[2] = test system: CCRF-CEM; experiment: Inhibitory activity against T4-lymphocytes (CEM cell line) infected with HIV-1; active; type: functional, cell-based; conditions: Homo sapiens
[3] = test system: HIV-1; experiment: Therapeutic index (TI) was measured as ratio of IC50 and EC50 (HIV-1); conditions: human immunodeficiency virus 1; read-out: TI50
[4] = test system: CCRF-CEM; experiment: (§1) Inhibitory activity against T4-lymphocytes (CEM cell line) infected with HIV-1; moderate; type: functional, cell-based; conditions: Homo sapiens
[5] = test system: CCRF-CEM; experiment: Inhibition of T4-lymphocytes (CEM cell line) infected with HIV-1.; type: functional, cell-based; conditions: Homo sapiens
[6] = test system: CCRF-CEM; experiment: Inhibitory activity against T4-lymphocytes (CEM cell line) infected with HIV-1; inactive; type: functional, cell-based; conditions: Homo sapiens
[7] = Therapeutic index(TI) was measured as ratio of TD50 and MIC50 (Retrovirus); conditions: retroviridae
[8] = test system: Murine leukemia virus; experiment: Inhibitory activity on moloney murine leukemia retrovirus.; type: functional
In short: (§2)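 SC-1 cells (3.5 × 10⁴ mL⁻¹) seeded in 5% FBS-MEM 1 day ahead. Compound dilutions added in triplicate, then 20-40 pfu Moloney virus per well, shaken at 0, 30 and 60 min. Incubated 5 days, 37 °C, 5% CO₂; viability checked for toxicity. Then UV 3 min, XC cells overlaid (2 × 10⁵ mL⁻¹), 4 days, 0.5% crystal violet stain, plaques counted. MIC₅₀ interpolated between two dilutions.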

[9] = test system: Murine leukemia virus; experiment: Concentration inhibiting moloney murine leukemia retrovirus; type: functional; in short: as §2
[10] = test system: Human immunodeficiency virus 1; experiment: as §1; type: functional, organism-based; conditions: CCRF-CEM

Row | EC50 [1] [µM] | IC50 [5] [µM] | SMILES | Activity [4] | TI [7] [TD50/MIC50] | TD50 [8] [µg/mL] | other results
1 | 0.35 | – | Cn1cc(NC(=O)c2cc(NC(=O)/C=C\C(=O)Nc3cc(C(=O)Nc4cc(C(=O)NCCC(=N)N)n(C)c4)n(C)c3)cn2C)cc1C(=O)NCCC(=N)N | – | – | – | Activity [2]: Active
2 | 3.9 | 57 | Cn1cc(NC(=O)c2cc(NC(=O)CCCCCCCCCC(=O)Nc3cc(C(=O)Nc4cc(C(=O)NCCC(=N)N)n(C)c4)n(C)c3)cn2C)cc1C(=O)NCCC(=N)N | Moderate | – | – | selectivity ratio [3]: 14.6
3 | – | – | Cn1cc(NC(=O)c2cc(NC(=O)CCCCCCCCC(=O)Nc3cc(C(=O)Nc4cc(C(=O)NCCC(=N)N)n(C)c4)n(C)c3)cn2C)cc1C(=O)NCCC(=N)N | – | – | – | Activity [6]: inactive
4 | – | > 127 | Cn1cc(NC(=O)[C@H]2CCC(N)=N2)cc1C(=O)NCCC(=N)N | – | – | – | Activity [6]: inactive
5 | – | – | Cl.Cl.Cn1cc(NC(=O)c2cc(NC(=O)c3cc(NC(=O)c4cccc(C(=O)Nc5cc(C(=O)Nc6cc(C(=O)Nc7cc(C(=O)NCCC(=N)N)n(C)c7)n(C)c6)n(C)c5)n4)cn3C)cn2C)cc1C(=O)NCCC(=N)N | – | > 4.4 | >100 | Activity [2]: Active
6 | 0.42 | – | Cn1cc(NC(=O)c2cc(NC(=O)[C@H]3CC[C@@H]3C(=O)Nc3cc(C(=O)Nc4cc(C(=O)NCCC(=N)N)n(C)c4)n(C)c3)cn2C)cc1C(=O)NCCC(=N)N | – | – | – | Activity [2]: Active
7 | – | > 100 | Cn1cc(NC(=O)c2cc(NC(=O)c3cc(NC(=O)CCCCCCC(=O)Nc4cc(C(=O)Nc5cc(C(=O)Nc6cc(C(=O)NCCC(=N)N)n(C)c6)n(C)c5)n(C)c4)cn3C)cn2C)cc1C(=O)NCCC(=N)N | – | – | – | Activity [6]: inactive
8 | – | – | Cl.Cl.Cn1cc(NC(=O)c2cc(NC(=O)c3cc(NC(=O)/C=C\C(=O)Nc4cc(C(=O)Nc5cc(C(=O)Nc6cc(C(=O)NCCC(=N)N)n(C)c6)n(C)c5)n(C)c4)cn3C)cn2C)cc1C(=O)NCCC(=N)N | – | 7.52 | 84.29 | Activity [6]: inactive
9 | – | – | Nc1ccn([C@H]2CC[C@@H](CO)O2)c(=O)n1 [ZALCITABINE] | – | > 135.14 | >100 | MIC50 [9]: 0.74 µg/mL (≈ 3.5 µM)
10 | 88 | 750 | Cn1cc(NC(=O)c2cc(NC(=O)[C@@H]3CCC(N)=N3)c[nH]2)cc1C(=O)NCCC(=N)N | Moderate | – | – | selectivity ratio [3]: 8.5
11 | 6.6 | 78 | Cn1cc(NC(=O)c2cc(NC(=O)CCCCCCCCCCC(=O)Nc3cc(C(=O)Nc4cc(C(=O)NCCC(=N)N)n(C)c4)n(C)c3)cn2C)cc1C(=O)NCCC(=N)N | Moderate | – | – | –
12 | 3.44 | – | Cn1cc(NC(=O)c2cc(NC(=O)[C@H]3C[C@@H]3C(=O)Nc3cc(C(=O)Nc4cc(C(=O)NCCC(=N)N)n(C)c4)n(C)c3)cn2C)cc1C(=O)NCCC(=N)N | Moderate | – | – | –
13 | – | – | Cl.Cl.Cn1cc(NC(=O)c2cc(NC(=O)c3cc(NC(=O)/C=C/C(=O)Nc4cc(C(=O)Nc5cc(C(=O)Nc6cc(C(=O)NCCC(=N)N)n(C)c6)n(C)c5)n(C)c4)cn3C)cn2C)cc1C(=O)NCCC(=N)N | – | 625 | 100 | Activity [2]: Active
14 | – | – | Cc1cn([C@H]2C[C@H](N=[N+]=[N-])[C@@H](CO)O2)c(=O)[nH]c1=O [ZIDOVUDINE] | – | > 714000 | >100 | MIC50 [9]: 0.0014 µg/mL (≈ 0.00524 µM)
15 | – | – | Cl.Cl.Cn1cc(NC(=O)c2cc(NC(=O)c3cc(NC(=O)C4CCC4C(=O)Nc4cc(C(=O)Nc5cc(C(=O)Nc6cc(C(=O)NCCC(=N)N)n(C)c6)n(C)c5)n(C)c4)cn3C)cn2C)cc1C(=O)NCCC(=N)N (stereo not given) | Moderate | 1.7 | 83.5 | MIC50 [9]: > 50 µg/mL
16 | 1.21 | 17.9 | Cn1cc(NC(=O)c2cc(NC(=O)c3ccc(C(=O)Nc4cc(C(=O)Nc5cc(C(=O)NCCC(=N)N)n(C)c5)n(C)c4)cc3)cn2C)cc1C(=O)NCCC(=N)N | – | – | – | selectivity ratio [3]: 14.8; Activity [2]: Active
17 | 91 | 750 | Cn1cc(NC(=O)c2cc(NC(=O)[C@H]3CCC(N)=N3)c[nH]2)cc1C(=O)NCCC(=N)N | Moderate | – | – | selectivity ratio [3]: 8.2
18 | 42.5 | – | Cn1cc(NC(=O)c2cc(NC(=O)[C@H]3C[C@H]3C(=O)Nc3cc(C(=O)Nc4cc(C(=O)NCCC(=N)N)n(C)c4)n(C)c3)cn2C)cc1C(=O)NCCC(=N)N | Moderate | – | – | –

Row | EC50 [1] [µM] | IC50 [5] [µM] | SMILES | Activity [4] | TI [7] [TD50/MIC50] | TD50 [8] [µg/mL] | other results
19 | 11.9 | – | Cn1cc(NC(=O)c2cc(NC(=O)Nc3cc(C(=O)Nc4cc(C(=O)NCCC(=N)N)n(C)c4)n(C)c3)cn2C)cc1C(=O)NCCC(=N)N | Moderate | – | – | –
20 | – | > 120 | Cn1cc(NC(=O)c2cc(NC(=O)c3cc(NC(=O)CCCCCCCCCCCCCCCCCCCCCCC(=O)Nc4cc(C(=O)Nc5cc(C(=O)Nc6cc(C(=O)NCCC(=N)N)n(C)c6)n(C)c5)n(C)c4)cn3C)cn2C)cc1C(=O)NCCC(=N)N | – | – | – | Activity [6]: inactive
21 | – | – | Cn1cc(NC(=O)c2cc(NC(=O)c3cc(NC(=O)CCC(=O)Nc4cc(C(=O)Nc5cc(C(=O)Nc6cc(C(=O)NCCC(=N)N)n(C)c6)n(C)c5)n(C)c4)cn3C)cn2C)cc1C(=O)NCCC(=N)N | – | – | – | Activity [6]: inactive
22 | 5.6 | 181 | Cn1cc(NC(=O)c2cc(NC(=O)[C@@H]3CCCC[C@H]3C(=O)Nc3cc(C(=O)Nc4cc(C(=O)NCCC(=N)N)n(C)c4)n(C)c3)cn2C)cc1C(=O)NCCC(=N)N | Moderate | – | – | –
23 | 3.55 | – | Cn1cc(NC(=O)c2cc(NC(=O)c3cccc(C(=O)Nc4cc(C(=O)Nc5cc(C(=O)NCCC(=N)N)n(C)c5)n(C)c4)c3)cn2C)cc1C(=O)NCCC(=N)N | – | – | – | Activity [2]: Active
24 | – | – | Cn1cc(NC(=O)c2cc(NC(=O)CCCCCCC(=O)Nc3cc(C(=O)Nc4cc(C(=O)NCCC(=N)N)n(C)c4)n(C)c3)cn2C)cc1C(=O)NCCC(=N)N | – | – | – | Activity [6]: inactive
25 | – | – | Cl.Cl.Cn1cc(NC(=O)c2cc(NC(=O)c3cc(NC(=O)c4cncc(C(=O)Nc5cc(C(=O)Nc6cc(C(=O)Nc7cc(C(=O)NCCC(=N)N)n(C)c7)n(C)c6)n(C)c5)c4)cn3C)cn2C)cc1C(=O)NCCC(=N)N | Moderate | – | >100 | MIC50 [9]: > 100 µg/mL
26 | – | – | Cn1cc(NC(=O)c2cc(NC(=O)c3cc(NC(=O)CCCCCCCCC(=O)Nc4cc(C(=O)Nc5cc(C(=O)Nc6cc(C(=O)NCCC(=N)N)n(C)c6)n(C)c5)n(C)c4)cn3C)cn2C)cc1C(=O)NCCC(=N)N | – | – | – | Activity [10]: Moderate
27 | – | – | Cl.Cl.Cn1cc(NC(=O)c2cc(NC(=O)c3cc(NC(=O)c4ccc(C(=O)Nc5cc(C(=O)Nc6cc(C(=O)Nc7cc(C(=O)NCCC(=N)N)n(C)c7)n(C)c6)n(C)c5)cc4)cn3C)cn2C)cc1C(=O)NCCC(=N)N | – | > 25.13 | >100 | Activity [2]: Active
28 | 46.3 | 168 | Cn1cc(NC(=O)c2cc(NC(=O)[C@H]3CCC[C@@H]3C(=O)Nc3cc(C(=O)Nc4cc(C(=O)NCCC(=N)N)n(C)c4)n(C)c3)cn2C)cc1C(=O)NCCC(=N)N | Moderate | – | – | –
29 | – | > 127 | Cn1cc(NC(=O)[C@@H]2CCC(N)=N2)cc1C(=O)NCCC(=N)N | – | – | – | Activity [6]: inactive
30 | – | – | Cl.Cl.Cn1cc(NC(=O)c2cc(NC(=O)c3cc(NC(=O)c4ccccc4C(=O)Nc4cc(C(=O)Nc5cc(C(=O)Nc6cc(C(=O)NCCC(=N)N)n(C)c6)n(C)c5)n(C)c4)cn3C)cn2C)cc1C(=O)NCCC(=N)N | – | > 1.26 | >100 | –
31 | 1.37 | – | Cn1cc(NC(=O)c2cc(NC(=O)/C=C/C(=O)Nc3cc(C(=O)Nc4cc(C(=O)NCCC(=N)N)n(C)c4)n(C)c3)cn2C)cc1C(=O)NCCC(=N)N | – | – | – | Activity [2]: Active
32 | – | – | Cl.Cl.Cn1cc(NC(=O)c2cc(NC(=O)c3cc(NC(=O)[C@@H]4C5C=CC(C5)[C@H]4C(=O)Nc4cc(C(=O)Nc5cc(C(=O)Nc6cc(C(=O)NCCC(=N)N)n(C)c6)n(C)c5)n(C)c4)cn3C)cn2C)cc1C(=O)NCCC(=N)N | – | > 4.54 | >100 | –
33 | – | – | Cl.Cl.Cn1cc(NC(=O)c2cc(NC(=O)c3cc(NC(=O)c4cccc(C(=O)Nc5cc(C(=O)Nc6cc(C(=O)Nc7cc(C(=O)NCCC(=N)N)n(C)c7)n(C)c6)n(C)c5)c4)cn3C)cn2C)cc1C(=O)NCCC(=N)N | – | 2 | >100 | MIC50 [9]: > 50 µg/mL; Activity [2]: Active
34 | – | – | Cl.Cl.Cn1cc(NC(=O)c2cc(NC(=O)c3cc(NC(=O)c4ccc(C(=O)Nc5cc(C(=O)Nc6cc(C(=O)Nc7cc(C(=O)NCCC(=N)N)n(C)c7)n(C)c6)n(C)c5)nc4)cn3C)cn2C)cc1C(=O)NCCC(=N)N | – | > 6.28 | >100 | Activity [2]: Active
35 | – | – | Cl.Cl.Cl.Cn1cc(NC(=O)c2cc(NC(=O)c3cc(NC(=O)c4cc(C(=O)Nc5cc(C(=O)Nc6cc(C(=O)Nc7cc(C(=O)NCCC(=N)N)n(C)c7)n(C)c6)n(C)c5)cc(C(=O)Nc5cc(C(=O)Nc6cc(C(=O)Nc7cc(C(=O)NCCC(=N)N)n(C)c7)n(C)c6)n(C)c5)c4)cn3C)cn2C)cc1C(=O)NCCC(=N)N | – | > 1.6 | >100 | MIC50 [9]: 62.8 µg/mL
